# Screening results: PubChem BioAssay, several laboratories
# p97 inhibitor – blocks human p97 ATPase activity. recombinant p97 ATPase, Kinase-Glo ATP luminescence, 3 h. actives 0.42% (n = 220,000). inhibition, % at 8 µM. P55072. AID 1481; in the data active means inhibition above about 15%;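 further: 0% = DMSO vehicle and 100% = wells lacking enzyme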
# PKD1 inh – PKD1 (human) kinase inhibition. Q15139. PKD1 kinase fluorescence polarization assay. inhibition, % (no concentration beside the values). actives 0.056% (n = 200,000). AID 797; in the data active means inhibition above about 50%
# Redox H2O2 prof – compounds producing H2O2 with reducing agent – biochemical, NIH compound library profiling, artefact control for MLSCN library redox annotation, primary screen | actives 0.03% (n = 200,000) | activation, % at 10 µM | AID 878 | DTT-dependent redox cycling H2O2, phenol red/HRP absorbance; 100% = 100 µM peroxide control, 0% = buffer;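 active means activation of at least 50% relative to the plate's high and low controls in the primary single-dose screen; inactive means activation below 50%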;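 further: compound incubated with DTT at 0.8 mM final as the reducing agent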
# ROMK primary – modulates human ROMK potassium channel activity | P48048 | Tet-inducible ROMK, thallium flux fluorescence; actives lie on both sides | B-score at 10 µM | actives 2% (n = 130,000);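 active means signal ratio slope over the read window, or its plate-corrected B-score, at least 3 SD from the plate mean, either direction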;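 further: B-score of the F/F0 ratio slope over 7 to 12 s after thallium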
# MDM2 E3 inh – inhibitors of human Mdm2 E3 ubiquitin ligase. Q00987. cell-based MDM2 ubiquitination luciferase reporter, 2 h; 0 = plate control, 100 = twice control, blank-subtracted. signal enhancement, % at 5 µM. actives 0.11% (n = 210,000);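 active means signal enhancement of 30% or more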;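 further: luminescence tracks abundance of the self-degrading MDM2-luciferase fusion protein; higher signal means inhibition of MDM2 E3 ligase activity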
#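 Material: stable MDM2–luciferase fusion reporter cells / Quantity: 2000 cells/well / Dosing: single 5 µM compound dose, 0.2% final DMSO / Buffer or medium: DMEM / Schedule: 4 h cell settling then 2 h compound exposure, 37 °C / Detection: luminescence with SteadyLite reagent, 15 min at room temperature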
# Cl transport mod – modulators of human KCC2 chloride dependent transport. Q9H2X9. KCC2 cells, thallium flux FluoZin-2 fluorescence. B-score of Tl+ flux slope (higher = more flux/activation; lower = inhibition) at 10 µM. actives 2.2% (n = 190,000). AID 1456;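 active means thallium flux slope and its plate-corrected score both differing from the plate sample mean at a set confidence after two filtering rounds, in either direction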;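 further: slope of fluorescence scaled to starting intensity during 10 to 20 s after thallium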
# Target sequence (Q9H2X9 whole entry, looked up): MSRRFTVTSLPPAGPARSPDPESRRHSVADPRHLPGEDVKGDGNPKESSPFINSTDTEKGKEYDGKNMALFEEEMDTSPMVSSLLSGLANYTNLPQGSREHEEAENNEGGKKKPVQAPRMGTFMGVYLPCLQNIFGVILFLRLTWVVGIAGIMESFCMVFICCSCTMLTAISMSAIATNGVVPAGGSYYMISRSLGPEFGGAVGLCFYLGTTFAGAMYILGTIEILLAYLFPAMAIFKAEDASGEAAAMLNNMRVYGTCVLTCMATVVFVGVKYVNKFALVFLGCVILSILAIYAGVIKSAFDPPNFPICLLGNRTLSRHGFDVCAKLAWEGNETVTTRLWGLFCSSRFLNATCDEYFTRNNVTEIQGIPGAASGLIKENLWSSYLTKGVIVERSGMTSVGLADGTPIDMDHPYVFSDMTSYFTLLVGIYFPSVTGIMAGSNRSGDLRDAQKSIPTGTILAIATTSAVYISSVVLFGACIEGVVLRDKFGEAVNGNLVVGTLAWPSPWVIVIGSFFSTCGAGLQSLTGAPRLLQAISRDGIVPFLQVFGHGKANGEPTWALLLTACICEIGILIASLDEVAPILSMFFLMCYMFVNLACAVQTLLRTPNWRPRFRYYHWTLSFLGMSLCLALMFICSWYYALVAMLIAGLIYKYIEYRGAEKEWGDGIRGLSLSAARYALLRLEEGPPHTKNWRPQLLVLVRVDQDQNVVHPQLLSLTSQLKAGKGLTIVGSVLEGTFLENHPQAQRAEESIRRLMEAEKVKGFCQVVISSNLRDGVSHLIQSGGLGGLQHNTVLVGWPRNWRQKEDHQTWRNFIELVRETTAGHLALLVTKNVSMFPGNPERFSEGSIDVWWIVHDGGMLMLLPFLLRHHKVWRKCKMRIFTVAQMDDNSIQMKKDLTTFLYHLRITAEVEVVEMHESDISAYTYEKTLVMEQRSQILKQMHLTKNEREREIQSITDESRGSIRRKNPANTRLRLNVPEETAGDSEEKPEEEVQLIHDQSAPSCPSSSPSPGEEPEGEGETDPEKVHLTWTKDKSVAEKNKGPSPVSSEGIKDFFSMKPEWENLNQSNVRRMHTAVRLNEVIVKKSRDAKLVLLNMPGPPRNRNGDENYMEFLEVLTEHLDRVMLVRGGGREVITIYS
# p97 confirm – confirmation of human p97 ATPase inhibitors; shares compounds with p97 inhibitor; inhibition, % at 8 µM; actives 44% (n = 760); recombinant p97 ATPase, Kinase-Glo ATP luminescence;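 active means percent inhibition of p97 ATPase above a set limit, the primary screen's mean plus 3 SD, cut at about 15% in these data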;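 further: 0% = DMSO wells and 100% = wells lacking p97 protein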
# * hit, by the source's call; i = inactive; . = not tested or not shown. Only some compounds are listed: those with a hit (about 3.4% of all), similar ones and a draw of the others.
SMILES,p97 inhibitor,PKD1 inh,Redox H2O2 prof,ROMK primary,MDM2 E3 inh,Cl transport mod,p97 confirm
CC1=NN(c2ccccc2)C(=O)C1,20.5*,-2.3,0.1,.,.,0.143,6.1
Cc1ccc2c(C(=O)CCl)c(C)[nH]c2c1,36.5*,.,.,.,.,1.42,39.8*
CC1=NN(Cc2ccccc2)C(=O)C1,21.2*,3.7,-0.5,0.285,0.1,0.653,0.9
CCC(=O)Nc1ccc(-c2cc(-c3ccccc3)nc(-c3ccc(NC(=O)CC)cc3)n2)cc1,4.2,3.1,-0.9,0.446,-9.8,.,.
Cc1ccc(C(=O)NCCN2C3=NC[C@@H](Cc4ccccc4)N3C[C@H]2Cc2ccc(O)cc2)cc1Br,19.8*,-1.9,0.4,.,.,-1.72,12.3
COc1cc(NCc2ccccc2O)c2ncccc2c1,3.9,.,.,-1.51,-9.9,-1.14,.
CC(CC#CCN1CCOCC1)OCCC#N (stereo not given),1.0,2.8,1.4,.,3.8,0.386,.
O=C(O)CCCN1C(=O)/C(=C\c2ccc(-c3nc4ccccc4s3)o2)SC1=S,15.4*,.,.,-0.00895,-13.5,-4.63,3.0
CCOc1cc(/C=C2/C(=O)N(c3ccccc3)N=C2C)ccc1OC(=O)c1ccco1,27.4*,-2.5,1.2,.,-20.7,0.294,1.0
COc1cc(CNc2ccc(O)cc2)cc(Br)c1OCc1ccccc1F,15.3*,-14.5,0.2,.,-8.6,0.106,5.2
O=C(CN(C(=O)Cn1nnc(-c2cccs2)n1)c1ccc2c(c1)OCCO2)NC1CCCCC1,15.4*,5.5,-0.4,.,-16.9,0.00202,7.2
CCOC(=O)c1[nH]c(C)c(/C(O)=C2\C(=O)C(=O)N(CCCN3CCOCC3)C2c2cccnc2)c1C (stereo not given),-1.9,-4.9,-3.8,0.458,14.6,.,.
COc1ccc(C(C)=O)c(OC(=O)c2ccco2)c1,2.9,-3.4,3.3,.,11.6,0.517,.
O=C1NCCCC2c3cc(O)c4ccccc4c3OC12N1CCCCC1 (stereo not given),33.9*,-3.6,0.0,-0.166,-18.6,.,13.6
CC1(C)CC(c2nc(-c3ccc(Br)cc3)cs2)CCS1 (stereo not given),-5.2,10.3,4.0,.,-11.5,-0.152,.
COC(=O)C1CSC(C(=O)OC)N1C(=O)Nc1c(C)cccc1C (stereo not given),0.7,-0.7,2.2,.,-1.4,.,.
COCCN1C(=O)C(=O)/C(=C(/O)c2cccc(OC)c2)C1c1ccco1 (stereo not given),1.5,-9.7,-0.1,.,-19.7,.,.
CSc1nc(N(CCO)CCO)c2sc3nc(-c4ccco4)c4c(c3c2n1)CCC4,19.6*,-6.3,-0.1,0.977,-16.6,-0.114,14.8
Cn1c2ccccc2c(=O)c2c(=O)n(Cc3ccco3)c(-c3ccc(F)cc3)nc21,46.3*,.,.,0.665,13.8,-1.45,17.4*
Cc1occc1C(=O)NC1CCCCCCC1,4.0,2.4,-0.2,-0.0161,-3.7,0.0877,.
O=C(O)c1ccc(NS(=O)(=O)c2ccc3c(c2)C2C=CCC2C(c2ccccc2F)N3)cc1 (stereo not given),32.1*,-2.1,-0.2,-0.0384,-16.4,.,37.3*
O=C(CC(c1ccccc1O)N1CCCCC1)N1CCCCC1 (stereo not given),6.7,-3.7,2.0,.,-18.7,-0.203,.
COc1ccc(-c2csc3ncnc(Cl)c23)cc1,3.5,1.9,-1.0,-1.24,-20.1,-0.249,.
c1ccc(-c2cnn3c(-c4ccccc4)c(-c4ccccc4)nc3n2)cc1,2.8,39.9,2.5,.,-13.8,i,.
O=C(O)c1cc(-c2c[nH]c3ccccc23)nc2cc3ccccc3cc12,27.0*,.,.,-0.101,-16.4,i,27.4*
SMILES,p97 inhibitor,PKD1 inh,Redox H2O2 prof,ROMK primary,MDM2 E3 inh,Cl transport mod,p97 confirm
CCc1ccccc1NC(=S)NN,0.0,-6.6,-1.2,-1.24,-3.6,-0.391,.
O=C(CCCC(=O)N1CCN(c2ccccc2F)CC1)N1CCN(c2ccccc2F)CC1,-4.2,-11.7,-1.3,-0.492,16.8,.,.
Cc1cc(Cl)c(S(=O)(=O)NC(C(=O)O)c2ccccc2)cc1OCC(N)=O (stereo not given),-0.4,1.5,3.8,0.415,-6.2,-0.307,.
Cc1ccc(NC(=S)N2CCCC(O)C2)cc1 (stereo not given),59.7*,-1.2,-4.1,0.277,-10.7,1.04,2.0
COc1cc(/C=C(\C#N)C(=O)NC(C)C)ccc1OCc1ccc(C(=O)O)cc1,6.7,.,.,.,-11.5,-2.44,.
NC(=S)Cc1nc(-c2ccc(Cl)cc2)cs1,3.5,-3.8,-1.3,-0.326,-3.2,-1.45,.
COc1ccc(-c2nc3c4ccccc4ccn3c2C=O)cc1,15.3*,-5.0,12.4,0.0577,-15.3,.,2.5
CN(Cc1ccccc1)c1ncnc2c1cnn2-c1ccccc1,0.3,-5.0,1.0,.,-11.2,.,.
Nc1cccc2cnccc12,16.0*,-1.3,3.9,0.499,-13.7,0.341,8.3
O=C(COC(=O)c1ccc2c(c1[N+](=O)[O-])C(=O)c1ccccc1C2=O)NC1CC1,23.1*,5.3,-0.6,0.63,-12.2,-0.0929,29.3*
Cc1cc(/C=C2\SC(=S)NC2=O)c(C)[nH]1,15.3*,-7.0,0.0,.,-19.2,-5.14,12.6
COc1ccc(/C=C2/C(=O)N(Cc3ccccc3)N=C2C)cc1,32.7*,-3.7,-0.1,.,-9.6,0.57,5.5
CC/C(C)=N/Nc1nc2c(c(=O)[nH]c(=O)n2C)n1CCc1ccccc1,6.3,2.8,-1.1,.,13.2,0.223,.
O=S(=O)(c1ccc(NC(=S)N/N=C/c2ccc(O)c(O)c2)cc1)N1CCOCC1,18.7*,.,.,.,-6.8,0.146,21.0*
COc1ccc(-c2n[nH]c(=S)n2-c2cc(OC)ccc2OC)cc1,3.8,.,.,.,.,.,.
CCOc1ccc(N2CC(=O)Nc3ccccc3NCC2=O)cc1,-0.2,-6.0,-0.1,-0.0605,.,.,.
Cc1ccc(-c2nc3c(c(=O)c4ccccc4n3C)c(=O)n2Cc2ccco2)cc1,48.2*,.,.,0.66,-24.9,-2.45,16.5*
O=C(OCc1ccccc1)C1=[N+]([O-])OC(C(=O)OCc2ccccc2)C1c1c[nH]c2ccccc12 (stereo not given),28.5*,-15.1,-11.6,.,-5.4,-2.63,35.5*
COc1ccc(-n2cccc2/C=C2\C(=N)N3N=C(C(C)C)SC3=NC2=O)cc1,-4.6,-5.5,-0.3,-1.03,-14.0,2.22,.
c1ccc(Nc2nc(NCc3ccco3)c3ccccc3n2)cc1,22.3*,.,.,.,1.6,-1.81,27.6*
CCC(C)(C)NC(=O)CN(Cc1ccc2c(c1)OCO2)C(=O)CCC(=O)Nc1ccccn1,-2.6,-15.7,0.1,-0.183,.,-0.146,.
FC(F)(F)c1nnc2c(Sc3ccccn3)nc3ccccc3n12,18.7*,7.1,-3.5,-1.31,-4.2,.,6.3
Cc1cccc(C(=O)N[C@H](C(=O)Nc2ccc(S(=O)(=O)NC3=NCCCCC3)cc2)C(C)C)c1,2.6,-1.9,-1.7,0.372,-13.6,0.213,.
